H9c2 TAG inh – inhibitors of triacylglycerol accumulation | H9c2 cells, Nile Red lipid (TAG) fluorescence; cells loaded with 200 µM oleic acid | inhibition, % at 12.5 µM | 0.66% of 230,000 active | AID 651582;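 active means pattern-corrected inhibition of lipid staining of at least 50% with the nuclear-stain viability signal not falling by more than 50%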;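 further: 0% = DMSO wells and 100% = triacsin C control wells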
A1 inh – inhibitors of the anti-apoptotic protein A1, read as caspase activation | MEF A1-2A-BIM cells, Caspase-Glo 3/7 luminescence, 3 h; percent of clofoctol response, vehicle zero | caspase activation, % (no concentration beside the values) | 0.066% of 330,000 active | AID 2462;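 active means over half of replicate activation scores above 10%, or exactly half above 10 with the replicate mean above 10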
SR-BI DiI inh – blocks mouse SR-BI lipid uptake from DiI-HDL | Q61009 | ldlA[mSR-BI] CHO cells, DiI-HDL uptake fluorescence, 3 h | inhibition, % at 12.5 µM | 0.96% of 320,000 active;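 active means mean replicate inhibition of at least 70% and a set share of replicates each scoring 70 or more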;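 further: 0% = median of neutral control wells and 100% = median of positive control wells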
Target sequence (Q61009 whole entry, looked up): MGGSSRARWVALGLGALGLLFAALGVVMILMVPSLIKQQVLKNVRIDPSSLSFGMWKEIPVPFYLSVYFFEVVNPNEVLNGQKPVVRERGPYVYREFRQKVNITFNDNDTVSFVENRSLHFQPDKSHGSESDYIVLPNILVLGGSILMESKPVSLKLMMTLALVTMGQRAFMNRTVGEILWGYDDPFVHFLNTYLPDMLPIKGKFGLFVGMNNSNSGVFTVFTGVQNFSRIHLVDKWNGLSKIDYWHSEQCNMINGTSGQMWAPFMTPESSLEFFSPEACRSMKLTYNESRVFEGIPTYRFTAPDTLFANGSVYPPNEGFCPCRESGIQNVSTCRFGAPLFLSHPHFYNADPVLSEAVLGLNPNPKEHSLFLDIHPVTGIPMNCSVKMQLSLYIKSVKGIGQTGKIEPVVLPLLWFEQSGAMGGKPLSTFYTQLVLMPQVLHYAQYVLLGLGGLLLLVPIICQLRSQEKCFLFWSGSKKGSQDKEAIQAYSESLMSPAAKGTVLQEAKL
Vif inh – inhibitors of HIV Vif; inhibition, % at 7.49 µM; 0.35% of 340,000 active; HEK293T cells, Vif self-association by quenched fluorescence, imaging, 24 h; in the data active means inhibition above about 50%, passing the limit was not always enough
SR-BI uptake up – SR-BI HDL lipid transfer activation. CHO ldlA[mSR-BI] cells, DiI-HDL uptake fluorescence, 3 h; 100 = double the neutral-control signal. activation, % at 12.5 µM. 0.096% of 320,000 active;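 active means mean replicate activation of at least 60% and every replicate at or above 60%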;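 further: 0% = median plate neutral-control signal and 100% = twice that signal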
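System: LDL receptor-deficient CHO ldlA cells overexpressing murine SR-BI | Timing: 3 h uptake period with compound, 37 °C | Medium: HEPES-buffered (25 mM, pH 7.4) F12 plus 0.5% BSA | Dosing: Single-point compound dose | Signal: Bottom-read fluorescence, 550/595 nm | Read-out: Retained DiI signal reflecting DiI-HDL uptake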
H9c2 TAG conf – triacylglycerol accumulation inhibition, confirmation. shares compounds with H9c2 TAG inh. H9c2 lipid accumulation, Nile Red fluorescence; cells loaded with 200 µM oleic acid. inhibition, % at 12.5 µM. 71% of 990 active. AID 651629;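 active means mean inhibition across replicates of 40% or more; inactive means mean inhibition below 40%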;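 further: plate controls were DMSO only wells for no effect and Triacsin C treated wells for full effect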
Active calls of the source: *; . = no result shown. Compounds with a hit are over-represented: about 1.6% of the library has one in this group of screens.

SMILES	H9c2 TAG inh	A1 inh	SR-BI DiI inh	Vif inh	SR-BI uptake up	H9c2 TAG conf
O=C(NCCc1ccccc1Cl)C1CCC(=O)N(CC2CCCCC2)C1 (configuration not stated)	.	0.2	32.9	0.4	-32.9	.
Cc1ccc(S(=O)(=O)N2CCN(Cc3ccccc3)CC2)s1	4.5	0.0	-14.4	-1.9	14.4	.
CC(=O)Nc1ccc(NS(=O)(=O)c2ccc3c(c2)n(C)c(=O)n3C)cc1	-1.5	-0.2	-14.5	31.1	14.5	.
CCc1nc2c(OCc3ccc(C(F)(F)F)cc3)cccn2c1N(C=O)Cc1ccc(OC)cc1	-7.0	.	.	-2.1	.	.
CCOC(=O)N1CCC(N2Cc3cccc(C(=O)Nc4ccc(CC)cc4)c3C2=O)CC1	69.6*	-0.1	15.4	2.1	-15.4	27.1
ClC1(CNc2ccccc2)CCN(Cc2ccccc2)CC1	-11.5	-1.6	-5.2	-17.0	5.2	.
O=C(NCc1ccccc1)C(c1ccc(Cl)cc1)N(C(=O)c1csnn1)C1CC1 (configuration not stated)	.	-0.3	-0.8	-3.2	0.8	.
COC(=O)c1cc(C(=O)N2CCN(c3cccc(Cl)c3)CC2)cc([N+](=O)[O-])c1	63.5*	0.7	48.5	-4.8	-48.5	56.3*
COc1cc(-c2cc3nc(NCCOc4ccccc4)ccn3n2)cc(OC)c1OC	54.1*	.	.	.	.	49.0*
COCCN(Cc1ccccc1)C(=O)C1CCN(C(=O)Nc2ccccc2)CC1	54.0*	1.0	-1.6	4.0	1.6	45.3*
CSc1nc(N(C)NC(=O)c2ccccc2)c2ccccc2n1	57.0*	-0.1	-15.5	-11.7	15.5	61.5*
COc1ccc(NS(=O)(=O)c2cc([N+](=O)[O-])ccc2N/N=C/c2c(C)[nH]c3ccccc23)cc1	-47.4	.	11.4	11.9	-11.4	.
CCOc1ccc(NC(=O)CN(C)C(=O)c2cc(-c3ccc(OC)cc3)nc3ccccc23)cc1OCC	52.5*	-0.3	39.9	-13.9	-39.9	62.9*
CCOc1cc(N2CCOCC2)c(OCC)cc1NC(=O)COC(=O)CCOc1cc(C)ccc1C	-9.8	0.4	-12.0	-11.9	12.0	.
COc1ccc(C(=O)N2CCN(C(=O)c3ccc(-c4ccccc4)cc3)CC2)cc1OC	-19.2	0.5	44.9	-2.6	-44.9	.
COC(=O)CC1C(=O)NCCN1C(=O)c1ccc(S(=O)(=O)N2CCOCC2)cc1 (configuration not stated)	61.2*	0.6	10.6	4.4	-10.6	7.2
Cn1c2ccsc2c2ncn(Cc3ccccc3F)c(=O)c21	3.6	0.3	7.1	.	-7.1	.
CCc1nc2ccc(C(=O)NCc3ccc4c(c3)OCO4)cn2c1N(CC)CCN(C)C	10.9	.	.	-7.9	.	.
Cc1c(P(=S)(c2ccccc2)c2ccccc2)[n+]2ccccc2n1C/C=C/c1ccccc1	83.4*	.	.	-16.7	.	89.8*
COc1cccc(Nc2nnc(SCc3cc([N+](=O)[O-])cc4c3OCOC4)s2)c1	52.7*	1.4	58.3	3.2	-58.3	42.1*
CN(c1ccccc1)c1nc(N2CCCC2)nc(-n2ccnc2)n1	24.4	0.9	.	.	.	.
CC(=O)c1ccc(NC(=O)CSc2ccc3nnc(-c4cccnc4)n3n2)cc1	13.7	0.2	-1.4	2.5	1.4	.
CCOc1ccccc1NC(=O)N1CCCC1C(=O)Nc1ccc(-n2cnnn2)c(C)c1 (configuration not stated)	55.9*	-0.5	32.9	.	-32.9	39.2
CC(C)C1Oc2cc3oc(=O)ccc3cc2C1=O (configuration not stated)	-4.4	-0.3	-16.0	16.9	16.0	.
CCN1CCN(Cc2ccc(NC(=O)c3ccc(C)c(NC(=O)C(=O)c4c[nH]c5ccccc45)c3)cc2C(F)(F)F)CC1	77.2*	-0.5	2.6	-9.5	-2.6	79.1*
SMILES	H9c2 TAG inh	A1 inh	SR-BI DiI inh	Vif inh	SR-BI uptake up	H9c2 TAG conf
COc1cccc(-c2nnc(SCC(=O)Nc3cc(C)ccc3OC)n2N)c1	53.2*	0.1	-2.1	1.2	2.1	26.4
COc1ccc(C(=O)OCC(=O)c2ccc[nH]2)c(OC)c1	-18.8	-1.7	15.8	-0.8	-15.8	.
CC(C)=CCC/C(C)=C/CNC(=O)C[C@H]1C[C@H](C(=O)N2CCCCC2)[C@@]2(CCc3ccccc3)c3[nH]c4cc(-c5ccco5)ccc4c3CCN2C1=O	68.6*	.	1.7	.	-1.7	91.8*
CCN(C[C@H]1N[C@@](CC)(C(=O)OC)[C@H]2C(=O)N(Cc3ccccc3)C(=O)[C@@H]12)S(=O)(=O)c1ccc(C(C)(C)C)cc1	65.3*	-0.1	9.2	-5.5	-9.2	59.8*
O=C(N/N=C/c1ccc2c(c1)OCO2)c1cc(-c2ccncc2)nc2ccccc12	53.7*	1.0	12.4	1.1	-12.4	66.9*
COc1ccc(C(CNC(=O)COc2cccc(C(F)(F)F)c2)N2CCCC2)cc1 (configuration not stated)	-3.4	0.5	-9.0	-12.0	9.0	.
O=C(N/N=C/C1CC2CCC1C2)c1c[nH]c2ccccc12 (configuration not stated)	6.5	0.1	-20.3	5.7	20.3	.
CCCc1nnc(SCC(=O)O)n1CC	3.3	-0.4	-20.7	-4.0	20.7	.
CCc1nc2ccc(C(=O)NCc3ccc4c(c3)OCO4)cn2c1N(CCC(C)C)CCN(C)C	72.9*	.	.	3.8	.	29.9
Cc1cc(=O)oc(C)c1C(=O)Nc1cccc(F)c1	50.6*	0.1	-27.0	2.2	27.0	-5.6
CC1=C(C(=O)Nc2cc(C(=O)N(C)Cc3ccccc3)ccc2C)SCCO1	.	-0.4	14.9	-3.0	-14.9	.
NC(=O)c1ccccc1OCC(=O)O	10.5	2.6	-0.8	9.8	0.8	.
O=C(/C=C/c1ccccc1)Oc1cccc2cccnc12	50.5*	-0.3	28.1	-1.3	-28.1	-4.6
Cc1nc(-c2ccc([N+](=O)[O-])cc2)sc1C(=O)O	6.6	-7.8	-24.9	6.7	24.9	.
CC(=NCCc1c(C)[nH]c2ccc(OCc3ccccc3)cc12)C1=C(O)CC(c2ccccc2)CC1=O (configuration not stated)	8.5	-0.7	57.6	-5.3	-57.6	.
Cc1ccc(CNC(=O)C(N=C2NS(=O)(=O)c3ccccc32)C(C)C)cc1 (configuration not stated)	0.8	0.4	-10.8	-5.4	10.8	.
Cc1ccc(C(=O)OCC(=O)Nc2cccc(S(=O)(=O)NC3=NCCCCC3)c2)c(C)c1	78.0*	0.3	-24.3	-2.8	24.3	12.2

Screens as filed in PubChem BioAssay.
